Source: ChEMBL document CHEMBL1955790, “One pot synthesis and anticancer activity of dimeric phloroglucinols” (Bioorg Med Chem Lett, 2012)

Key:
[1] = test system: Calu-1; test: Growth inhibition of human Calu1 cells at 10 uM after 48 hrs by WST-8 assay; assay type: functional; settings: Calu-1, 48 h, read-out: GI
How it was run: (§1)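 ATCC cells kept in DMEM with 10% FBS and antibiotics at 37 °C, 5% CO2. Seeded 5×10^3/well, incubated overnight, then treated with compound for 48 h against a DMSO vehicle control (≤0.1%). CCK-8 (WST-8) reduction by live-cell dehydrogenases read at 450 nm (corrected 650 nm) after 4 h at 37 °C. Viable cells expressed as % of the DMSO control.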

[2] = test system: HCT-116; test: Growth inhibition of human HCT116 cells at 10 uM after 48 hrs by WST-8 assay; assay type: functional; settings: HCT-116, 48 h, read-out: GI; how it was run: as §1
[3] = test system: PANC-1; test: Growth inhibition of human PANC1 cells at 10 uM after 48 hrs by WST-8 assay; assay type: functional; settings: PANC-1, 48 h, read-out: GI; how it was run: as §1
[4] = test system: NCI-H460; test: Growth inhibition of human NCI-H460 cells at 10 uM after 48 hrs by WST-8 assay; assay type: functional; settings: NCI-H460, 48 h, read-out: GI; how it was run: as §1
[5] = test system: ACHN; test: Growth inhibition of human ACHN cells at 10 uM after 48 hrs by WST-8 assay; assay type: functional; settings: read-out: GI; how it was run: as §1
[6] = test system: Calu-1; test: Cytotoxicity against human Calu1 cells after 48 hrs by WST-8 assay; assay type: functional, cell-based; settings: Calu-1, 48 h
How it was run: (§2)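 ATCC cells kept in DMEM with 10% FBS, penicillin/streptomycin at 37 °C, 5% CO2. Seeded 5×10^3/well and left overnight, then exposed to a range of concentrations with DMSO vehicle (≤0.1%) as control. After 48 h, CCK-8 (WST-8) was added for 4 h at 37 °C and A450 read, corrected to 650 nm. Viability is % of DMSO control. IC50 was taken from log cytotoxicity curves.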

[7] = test system: MCF-10A; test: Cytotoxicity against human MCF10A cells after 48 hrs by WST-8 assay; assay type: cell-based; how it was run: as §2
[8] = test system: NCI-H460; test: Cytotoxicity against human NCI-H460 cells after 48 hrs by WST-8 assay; assay type: functional, cell-based; settings: NCI-H460, 48 h; how it was run: as §2
[9] = test system: PANC-1; test: Cytotoxicity against human PANC1 cells after 48 hrs by WST-8 assay; assay type: functional, cell-based; settings: PANC-1, 48 h; how it was run: as §2
[10] = test system: ACHN; test: Cytotoxicity against human ACHN cells after 48 hrs by WST-8 assay; assay type: functional, cell-based; how it was run: as §2
[11] = test system: HCT-116; test: Cytotoxicity against human HCT116 cells after 48 hrs by WST-8 assay; assay type: functional, cell-based; settings: HCT-116, 48 h; how it was run: as §2

SMILES | inhibition of growth at 10 µM [1] [%] | inhibition of growth at 10 µM [2] [%] | inhibition of growth at 10 µM [3] [%] | inhibition of growth at 10 µM [4] [%] | inhibition of growth at 10 µM [5] [%] | IC50 [6] [µM] | IC50 [7] [µM] | IC50 [8] [µM] | IC50 [9] [µM] | IC50 [10] [µM] | IC50 [11] [µM]
CC(C)CC(=O)c1c(O)c(C(=O)CC(C)C)c(O)c(C(c2c(O)c(C(=O)CC(C)C)c(O)c(C(=O)CC(C)C)c2O)c2cccc3ccccc23)c1O | 15 | 0 | 17 | 26 | 6 |  |  |  |  |  | 
CC(=O)c1c(O)c(Cc2c(O)c(C(C)=O)c(O)c(C(C)=O)c2O)c(O)c(C(C)=O)c1O | 39 | 8 | 22 | 0 | 46 |  |  |  |  |  | 
CCC(c1c(O)c(C(=O)CC(C)C)c(O)c(C(=O)CC(C)C)c1O)c1c(O)c(C(=O)CC(C)C)c(O)c(C(=O)CC(C)C)c1O | 10 | 22 | 0 | 10 | 0 |  |  |  |  |  | 
CC(C)CC(=O)c1c(O)c(C(=O)CC(C)C)c(O)c(C(c2cc3ccccc3o2)c2c(O)c(C(=O)CC(C)C)c(O)c(C(=O)CC(C)C)c2O)c1O | 56 | 20 | 0 | 37 | 7 |  |  |  |  |  | 
CC(=O)c1c(O)c(C(C)=O)c(O)c(C(c2ccccc2)c2c(O)c(C(C)=O)c(O)c(C(C)=O)c2O)c1O | 47 | 0 | 0 | 29 | 29 |  |  |  |  |  | 
CC(C)CC(=O)c1c(O)c(C=O)c(O)c(C(c2ncc[nH]2)c2c(O)c(C=O)c(O)c(C(=O)CC(C)C)c2O)c1O | 0 | 18 | 0 | 22 | 38 |  |  |  |  |  | 
CC(=O)c1c(O)cc(O)c(C(C)=O)c1O | 0 | 0 | 0 | 25 | 44 |  |  |  |  |  | 
CC(C)C(=O)c1c(O)cc(O)c(C(=O)C(C)C)c1O | 15 | 0 | 0 | 22 | 33 |  |  |  |  |  | 
CC(=O)c1c(O)c(C(C)=O)c(O)c(C(c2cccs2)c2c(O)c(C(C)=O)c(O)c(C(C)=O)c2O)c1O | 0 | 55 | 64 | 54 | 57 | 9.7 | > 30 | 8.9 | 9.4 | 9.2 | 9.9
CC(C)CC(=O)c1c(O)c(C=O)c(O)c(C(c2ccc(C(F)(F)F)cc2C(F)(F)F)c2c(O)c(C=O)c(O)c(C(=O)CC(C)C)c2O)c1O | 6 | 14 | 0 | 5 | 0 |  |  |  |  |  | 
CC(C)CC(=O)c1c(O)c(C(=O)CC(C)C)c(O)c(C(c2ccc(C(F)(F)F)cc2C(F)(F)F)c2c(O)c(C(=O)CC(C)C)c(O)c(C(=O)CC(C)C)c2O)c1O | 65 | 61 | 60 | 64 | 57 | 8.5 | 27.6 | 8.6 | 8.3 | 8.8 | 9.2
CC(C)CC(=O)c1c(O)c(C(=O)CC(C)C)c(O)c(C(c2c(O)c(C(=O)CC(C)C)c(O)c(C(=O)CC(C)C)c2O)C2CCCCC2)c1O | 18 | 0 | 0 | 29 | 14 |  |  |  |  |  | 
CC(C)CC(=O)c1c(O)c(Cc2c(O)c(C(=O)CC(C)C)c(O)c(C(=O)CC(C)C)c2O)c(O)c(C(=O)CC(C)C)c1O | 7 | 1 | 0 | 3 | 35 |  |  |  |  |  | 
CC(C)CC(=O)c1c(O)c(C=O)c(O)c(C(c2ccc(OCc3ccccc3)cc2)c2c(O)c(C=O)c(O)c(C(=O)CC(C)C)c2O)c1O | 30 | 48 | 6 | 49 | 44 |  |  |  |  |  | 
CC(C)CC(=O)c1c(O)c(C=O)c(O)c(Cc2c(O)c(C=O)c(O)c(C(=O)CC(C)C)c2O)c1O | 29 | 9 | 15 | 0 | 35 |  |  |  |  |  | 
CC(=O)c1c(O)c(C(C)=O)c(O)c(C(C)c2c(O)c(C(C)=O)c(O)c(C(C)=O)c2O)c1O | 38 | 3 | 0 | 0 | 19 |  |  |  |  |  | 
CC(C)C(=O)c1c(O)c(Cc2c(O)c(C(=O)C(C)C)c(O)c(C(=O)C(C)C)c2O)c(O)c(C(=O)C(C)C)c1O | 16 | 6 | 12 | 25 | 30 |  |  |  |  |  | 
CC(C)CC(=O)c1c(O)c(C=O)c(O)c(C(c2ccc3c(c2)OCO3)c2c(O)c(C=O)c(O)c(C(=O)CC(C)C)c2O)c1O | 54 | 50 | 55 | 51 | 53 | 9.2 | 25.9 | 8.6 | 8.8 | 8.9 | 9.5
CC(=O)c1c(O)c(C(C)=O)c(O)c(C(c2ccccn2)c2c(O)c(C(C)=O)c(O)c(C(C)=O)c2O)c1O | 24 | 11 | 0 | 0 | 12 |  |  |  |  |  | 
CC(C)CC(=O)c1c(O)c(C(=O)CC(C)C)c(O)c(C(c2ccc(-c3ccccc3)cc2)c2c(O)c(C(=O)CC(C)C)c(O)c(C(=O)CC(C)C)c2O)c1O | 52 | 55 | 54 | 54 | 59 | 7.9 | > 26.3 | 8.3 | 9.1 | 8.9 | 8.6
CC(C)CC(=O)c1c(O)c(C=O)c(O)c(C(c2ccncc2)c2c(O)c(C=O)c(O)c(C(=O)CC(C)C)c2O)c1O | 17 | 0 | 5 | 0 | 21 |  |  |  |  |  | 
CC(C)CC(=O)c1c(O)cc(O)c(C=O)c1O | 59 | 57 | 50 | 58 | 52 | 9.1 | > 27.3 | 9.4 | 8.5 | 8.9 | 9.7
CC(C)CC(=O)c1c(O)c(C=O)c(O)c(C(c2cc3ccccc3o2)c2c(O)c(C=O)c(O)c(C(=O)CC(C)C)c2O)c1O | 2 | 11 | 0 | 5 | 6 |  |  |  |  |  | 
CC(C)CC(=O)c1c(O)cc(O)c(C(=O)CC(C)C)c1O | 0 | 55 | 0 | 46 | 30 |  |  |  |  |  | 
CC(C)CC(=O)c1c(O)c(C(=O)CC(C)C)c(O)c(C(c2ccc3c(c2)Cc2ccccc2-3)c2c(O)c(C(=O)CC(C)C)c(O)c(C(=O)CC(C)C)c2O)c1O | 0 | 0 | 18 | 15 | 17 |  |  |  |  |  | 
CC(C)CC(=O)c1c(O)c(C(=O)CC(C)C)c(O)c(C(c2ncc[nH]2)c2c(O)c(C(=O)CC(C)C)c(O)c(C(=O)CC(C)C)c2O)c1O | 11 | 0 | 0 | 15 | 0 |  |  |  |  |  | 
CC(C)CC(=O)c1c(O)c(C=O)c(O)c(C(c2ccc(-c3ccccc3)cc2)c2c(O)c(C=O)c(O)c(C(=O)CC(C)C)c2O)c1O | 0 | 5 | 0 | 28 | 0 |  |  |  |  |  | 
CC(C)CC(=O)c1c(O)c(C(=O)CC(C)C)c(O)c(C(C)c2c(O)c(C(=O)CC(C)C)c(O)c(C(=O)CC(C)C)c2O)c1O | 12 | 25 | 0 | 12 | 11 |  |  |  |  |  | 
